Screens deposited in PubChem by several laboratories.
A selection: hits, their analogues and other compounds. The true share with any hit is near 1.7%.
CCR6 antagonist = blocks CCL20-driven beta-arrestin recruitment at human CCR6. inhibition, % at 20 µM. 340,000 compounds, 0.49% hits. P51684. CHO-K1 CCR6 PathHunter beta-arrestin, luminescence, CCL20-stimulated;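 active = compounds whose inhibition of the agonist-driven luminescence signal at 20 µM reaches about 50%, limit read from the data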;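 note: cells stimulated with CCL20 at 14 nM final; plate controls were DMSO with CCL20 for no effect and DMSO without agonist for full effect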
B2AR ag = human beta-2 adrenergic receptor agonism by FAP; 340,000 compounds, 0.43% hits; response, % (test concentration not listed); P07550; Am2.2-beta2AR cells, FAP receptor internalization, flow cytometry; AID 504454;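 active = response above a set limit, near 3 SD of response in nonfluorescent compounds, cut at about 42% in these data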
Target sequence (P07550 whole entry, looked up): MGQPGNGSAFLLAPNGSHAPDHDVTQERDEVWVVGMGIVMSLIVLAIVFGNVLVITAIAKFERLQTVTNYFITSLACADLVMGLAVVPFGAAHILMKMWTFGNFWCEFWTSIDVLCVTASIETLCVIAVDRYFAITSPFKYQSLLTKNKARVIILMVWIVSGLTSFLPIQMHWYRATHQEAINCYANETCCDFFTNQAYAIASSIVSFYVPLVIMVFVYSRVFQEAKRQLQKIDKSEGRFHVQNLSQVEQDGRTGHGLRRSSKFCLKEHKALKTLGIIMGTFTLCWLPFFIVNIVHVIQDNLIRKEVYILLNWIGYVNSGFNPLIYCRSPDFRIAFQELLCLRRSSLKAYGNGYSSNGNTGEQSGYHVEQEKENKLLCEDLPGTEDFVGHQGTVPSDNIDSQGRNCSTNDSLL
APJ antagonist = antagonists of human APJ apelin receptor. CHO-K1 APJ beta-arrestin complementation, luminescence. inhibition, % at 20 µM. 330,000 compounds, 0.32% hits. AID 2521;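 active = inhibition above about 40% at 20 µM, limit read from the data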;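 note: cells challenged with 10 nM apelin-13 agonist together with compound; plate controls were apelin-13 plus DMSO wells for no effect and DMSO wells lacking apelin-13 for full effect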
PfGluPho inh = PfG6PD (Plasmodium falciparum) enzyme inhibition. 350,000 compounds, 0.78% hits. PfGluPho enzyme, NADPH resazurin-diaphorase fluorescence. inhibition, % at 20 µM. AID 504690;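 active = inhibition reaching at least a set limit at 20 µM in the primary screen, cut at about 59% in these data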;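 note: 0% = DMSO wells with substrate and 100% = DMSO wells lacking glucose-6-phosphate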
CXCR6 inh = blocks human CXCR6 beta-arrestin recruitment | O00574 | CHO-K1 PathHunter CXCR6 beta-arrestin, luminescence | inhibition, % at 20 µM | 360,000 compounds, 0.36% hits | AID 602244; in the data active = inhibition above about 34%, passing the limit was not always enough;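 note: antagonist mode with CXCL16 agonist at 10 nM final; 0% = 10 nM CXCL16 with DMSO and 100% = unstimulated wells without agonist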
Target sequence (O00574 whole entry, looked up): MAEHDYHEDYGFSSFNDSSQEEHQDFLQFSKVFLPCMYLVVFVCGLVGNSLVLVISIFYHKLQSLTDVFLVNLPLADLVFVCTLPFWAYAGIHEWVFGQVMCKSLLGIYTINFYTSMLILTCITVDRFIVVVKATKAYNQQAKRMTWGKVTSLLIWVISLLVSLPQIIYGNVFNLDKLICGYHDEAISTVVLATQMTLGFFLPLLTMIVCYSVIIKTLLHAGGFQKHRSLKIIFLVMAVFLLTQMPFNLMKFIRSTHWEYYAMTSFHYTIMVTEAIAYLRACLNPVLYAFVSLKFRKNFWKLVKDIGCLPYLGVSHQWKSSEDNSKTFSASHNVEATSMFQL
APJ ag = APJ receptor agonism | P35414 | CHO-K1 APJ PathHunter beta-arrestin, luminescence; 0% DMSO wells, 100% apelin | activation, % at 20 µM | 330,000 compounds, 0.11% hits;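 active = activation more than six SD over the plate average, tested at 20 µM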;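 note: 0% = DMSO alone and 100% = apelin-13 at 10 nM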
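Material: engineered CHO-K1 APJ arrestin reporter cells; amount: 1000 CHO-K1 reporter cells seeded per well; incubation: compound stimulation 90 min at 25 °C, detection 60 min; signal: luminescent beta-gal fragment complementation, chemiluminescent substrate; read-out basis: APJ agonist activity; controls: DMSO-only wells as negative, 10 nM Apelin-13 as positive control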
PfG6PD confirm = PfG6PD inhibition, single-dose confirmed. shares compounds with PfGluPho inh. recombinant PfGluPho, NADPH-diaphorase-resazurin fluorescence. inhibition, % at 20 µM. 2,400 compounds, 34% hits;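 active = inhibition of at least 50% at 20 µM in any single replicate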;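 note: 0% = DMSO with substrate and 100% = DMSO lacking glucose-6-phosphate substrate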
Diaphorase 10uM = inhibits diaphorase or oxidizes, flagging false PfG6PD hits | shares compounds with PfGluPho inh | 820 compounds, 39% hits | diaphorase-coupled resazurin reduction, fluorescence, NADPH 10 uM | inhibition, % at 20 µM | AID 504862;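 active = average inhibition reaching 50% or more with the compound at 20 µM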;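 note: resorufin red fluorescence formed as diaphorase reduces resazurin using NADPH; 0% = DMSO with enzyme and 100% = DMSO without enzyme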
Diaph ctr 30uM = diaphorase inhibition or oxidation at 30 uM NADPH; shares compounds with PfGluPho inh; Diaphorase/resazurin coupled assay, resorufin fluorescence; inhibition, % at 20 µM; 820 compounds, 29% hits; AID 504863;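 active = inhibition averaging 50% or more, tested at 20 µM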;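 note: 0% = DMSO with enzyme and 100% = DMSO wells lacking diaphorase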
* marks the source's active call; other numbers are inactive results; . = no result shown; ! = not active in a repeat.

SMILES | CCR6 antagonist | B2AR ag | APJ antagonist | PfGluPho inh | CXCR6 inh | APJ ag | PfG6PD confirm | others
CCOc1cc(C(=O)Nc2ccc(C)cc2C)ccc1OCC(=O)N1CCCCC1 | -5 | -25 | -10 | 5 | 3 | -1 | .
CCOC(=O)C1=C(C)OC(=Cc2ccccc2)C1=O | . | . | . | 3 | 8 | . | .
Cc1nn(-c2ccccn2)c2c1C(=O)C(Br)CC2 (stereo unspecified) | -4 | -5 | . | 90* | -16 | . | -1
O=[N+]([O-])c1cc(S(=O)(=O)Oc2ccccc2)ccc1Cl | 10 | 41 | . | 11 | 26 | . | .
CC(C)(C=O)C1=CC(=O)c2ccccc2C1=O | 103* | 66* | . | 119* | 100* | . | 103* | Diaphorase 10uM=85*;Diaph ctr 30uM=66*
CCOc1ccc(C(=O)C(C)OC(=O)Cn2[nH]c(=O)c3ccccc3c2=O)cc1 (stereo unspecified) | 9 | 0 | 11 | -6 | 2 | -4 | .
COc1ccc(-c2cn3cc(C)ccc3n2)cc1Br | 4 | 14 | -14 | 103* | 3 | 2 | 54* | Diaphorase 10uM=45;Diaph ctr 30uM=30
COc1ccc(NC(=O)CSc2nnc(Cc3ccc(C)cc3)c(=O)n2N)cc1 | 18 | 2 | 5 | 2 | 0 | -3 | .
CC(=O)Nc1cc(S(=O)(=O)Nc2cccc(C)c2)c(C)cc1C | 13 | 1 | -3 | 2 | 5 | 2 | .
COc1cc(-c2cc(OC)c(O)c(OC)c2)cc(OC)c1O | -8 | -3 | . | 100* | -12 | . | 72* | Diaphorase 10uM=7;Diaph ctr 30uM=1
O=C(c1cc(COc2ccc(F)cc2Cl)on1)N1C[C@H]2CC[C@H]1C2 | 20 | -10 | -17 | -2 | 3 | 3 | .
Oc1ccc(/C=N/N=C(c2ccccc2)c2ccccc2)c(O)c1O | 26 | 4 | . | 75* | 10 | . | 73* | Diaphorase 10uM=51*;Diaph ctr 30uM=35
Cc1ccc(C)c(N(CC(=O)NCc2ccco2)C(=O)CNS(=O)(=O)c2ccccc2)c1 | 4 | -4 | -19 | 1 | 1 | 1 | .
Cc1cc(SCC(=O)N/N=C/c2ccco2)nc2ccccc12 | 11 | -13 | -32 | 80* | -17 | -2 | 52* | Diaphorase 10uM=58*;Diaph ctr 30uM=48
Cc1ccc(S(=O)(=O)N2CCN(C(=O)CNC(=O)c3ccc(Cl)cc3)CC2)cc1 | 13 | 4 | 8 | -25 | 3 | -1 | .
O=c1c2ccccc2sn1-c1ccc(S(=O)(=O)N2CCCCC2)cc1 | 9 | 10 | -30 | 111* | -4 | 3 | 83* | Diaphorase 10uM=5;Diaph ctr 30uM=-13
O=C(NC1CCCCC1)c1cc(-c2cccs2)on1 | 17 | -8 | -3 | 7 | -2 | -2 | .
COc1cc(/C=C2\OC(=O)c3c(OC)cccc32)ccc1O | 4 | 5 | -19 | 74* | -9 | -2 | 14
COC(=O)CCC(=O)OC1(C)C(=O)C2=CN(CCCOC(C)C)C(c3ccc(OC)cc3)=CC2=C(Br)C1=O (stereo unspecified) | -12 | 7 | -5 | 82* | -19 | 20 | 38
Cc1cccnc1C(NC(=O)C1CCN(CCCOc2ccccc2)CC1)c1ccc(F)cc1 (stereo unspecified) | . | . | . | . | 10 | . | .
O=S(=O)(Nc1ccccc1N1CCCCC1)c1ccc(Cl)s1 | 20 | 7 | 1 | 86* | 2 | -3 | 22
c1ccc(-c2nnc3sc(-c4csc5c4CCCC5)nn23)cc1 | 7 | -15 | 23 | 73* | -5 | -4 | 3
CCN(CC)S(=O)(=O)c1cccc(C(=O)N/N=C/c2ccc(O)c(O)c2O)c1 | 8 | 22 | . | 66* | -12 | . | 71* | Diaphorase 10uM=76*;Diaph ctr 30uM=86*
C#CCOCCOCCOCCNc1nc(N2CCN(C(=O)CCCCCCCCCCNC(=O)[C@H]([C@@H](C)CC)n3cc(CCCCCN)nn3)CC2)nc(N2CCN(C(=O)CCCCCCCCCCNC(=O)[C@H](CCCCN)n3cc(CCCC(=O)O)nn3)CC2)n1 | 13 | 30 | 15 | 19 | -1 | -5 | .
O=C1C(Cl)=C(NC(=O)c2ccccc2)C(=O)C(Cl)=C1NC(=O)c1ccccc1 | . | 56* | -37 | 114* | 88* | 1 | 110* | Diaphorase 10uM=86*;Diaph ctr 30uM=61*
SMILES | CCR6 antagonist | B2AR ag | APJ antagonist | PfGluPho inh | CXCR6 inh | APJ ag | PfG6PD confirm | others
Cc1ccc(C(=O)NCC(=O)N2CCCCCC2)cc1 | 0 | -1 | 7 | 4 | 8 | 1 | .
O=[N+]([O-])c1cccc2nc3ccccc3c(NCCCn3ccnc3[N+](=O)[O-])c12 | 6 | -1 | . | 29 | -5 | . | .
CCc1cc(N2CCOCC2)cc2c1[nH]c1ccccc12 | 7 | 11 | -27 | 67* | -6 | 4 | 45
CS(=O)(=O)c1ccc2nc(NC(=O)CN3CCC(Cc4ccccc4)CC3)sc2c1 | 28 | 9 | -4 | -28 | -6 | -4 | .
COc1cccc(NC(=O)c2cnn(-c3ccccc3)c2C)c1 | -6 | 1 | -8 | 63* | -9 | -3 | 22
CCNC(=O)C1(C)CCCN(Cc2cccc3c2OCCO3)C1 (stereo unspecified) | . | . | . | . | 5 | . | .
C[c-]1[c-](C)[c-](C)[c-](C)[c-]1C.[Fe].c1cc2nccc(N3CCCC3)[c-]2c1 (stereo unspecified) | 19 | 19 | -32 | 85* | -1 | 6 | 66*! | Diaphorase 10uM=15;Diaph ctr 30uM=11
Cc1cc(Cl)ccc1C(O)c1ncc(-c2cccc3ccccc23)[nH]1 (stereo unspecified) | . | . | . | . | -7 | . | .
Cc1ccccc1NC(=O)c1c(C)[nH]c(=S)c(C#N)c1-c1ccco1 | 2 | 0 | 6 | 42 | 1 | -1 | .
O=C(Nc1sc2c(c1C(=O)O)CCCC2)c1ccc(Cl)cc1 | -10 | 10 | 2 | 124* | 10 | -2 | 77* | Diaphorase 10uM=73*;Diaph ctr 30uM=72*
c1ccc2c(c1)c1c(c3ccccc32)CN2CCCC2C1 (stereo unspecified) | -12 | -9 | . | 65* | -14 | . | -28
COc1cc(/C=N/O)ccc1Oc1ccc([N+](=O)[O-])cc1[N+](=O)[O-] | -9 | -8 | -12 | 29 | -12 | 1 | .
Cn1c(SCc2ccc(Cl)cc2)nnc1C1CC1 | -3 | -9 | 5 | 16 | 3 | -2 | .
O=[N+]([O-])c1cccc(CSC2=NCCN2S(=O)(=O)c2ccccc2)c1 | 11 | 24 | -48 | 72* | 6 | 2 | 19
